Measurements from ChEMBL document CHEMBL1151206, “Glycosidase-inhibiting pyrrolidines and pyrrolizidines with a long side chain in Scilla peruviana” (J Nat Prod, 2004).

Molecular target: not listed separately
Experiment: Inhibition of Caldocellum saccharolyticum beta-glucosidase by spectrophotometry
Parameters: species or system Caldicellulosiruptor saccharolyticus
In short: (§1)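 Commercial enzyme assayed with the matching p-nitrophenyl glycoside (2 mM) in a 1 mL reaction, at pH 5.0 for the C. saccharolyticum and almond beta-glucosidases, pH 6.8 for bovine liver beta-galactosidase and pH 6.8 for yeast alpha-glucosidase. The reaction was stopped with 2 mL of 400 mM Na2CO3 and released p-nitrophenol was read at 400 nm. IC50 was determined.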

Structure (SMILES)	IC50 [µM]
OC[C@@H](O)[C@H]1N[C@H](CO)[C@@H](O)[C@@H]1O	3.2

Molecular target: T1, Beta-galactosidase (Bos taurus, UniProt Q58D55)
T1 sequence (Q58D55 whole entry): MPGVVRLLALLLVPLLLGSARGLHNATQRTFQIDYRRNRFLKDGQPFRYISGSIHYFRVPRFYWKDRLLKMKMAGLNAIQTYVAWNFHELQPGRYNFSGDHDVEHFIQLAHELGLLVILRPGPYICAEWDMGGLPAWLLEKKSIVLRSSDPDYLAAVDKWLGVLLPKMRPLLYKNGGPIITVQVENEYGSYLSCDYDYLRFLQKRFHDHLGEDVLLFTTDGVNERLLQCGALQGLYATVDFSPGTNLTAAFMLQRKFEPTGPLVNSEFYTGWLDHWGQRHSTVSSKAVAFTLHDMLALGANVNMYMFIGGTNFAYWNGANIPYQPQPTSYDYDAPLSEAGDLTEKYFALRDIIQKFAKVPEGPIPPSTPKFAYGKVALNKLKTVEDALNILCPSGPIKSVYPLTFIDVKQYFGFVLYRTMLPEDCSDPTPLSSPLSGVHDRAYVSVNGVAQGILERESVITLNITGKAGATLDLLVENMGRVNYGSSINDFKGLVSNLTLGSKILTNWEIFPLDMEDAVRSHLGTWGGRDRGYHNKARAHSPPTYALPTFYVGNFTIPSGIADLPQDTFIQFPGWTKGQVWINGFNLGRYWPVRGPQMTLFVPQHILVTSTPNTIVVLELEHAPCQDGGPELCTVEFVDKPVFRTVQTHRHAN
Experiment: Inhibition of bovine liver beta-galactosidase by spectrophotometry
In short: as §1

Structure (SMILES)	IC50 [µM]
OC[C@@H](O)[C@H]1N[C@H](CO)[C@@H](O)[C@@H]1O	4.4

Molecular target: not listed separately
Experiment: Inhibition of yeast alpha-glucosidase by spectrophotometry
Parameters: species or system Saccharomyces cerevisiae
In short: as §1

Structure (SMILES)	IC50 [µM]
OC[C@@H]1[C@@H](O)[C@H](O)[C@H]2[C@H](O)CCN21	95

Molecular target: not listed separately
Experiment: Inhibition of almond beta-glucosidase by spectrophotometry
Parameters: species or system Prunus dulcis
In short: as §1

Structure (SMILES)	IC50 [nM]
OC[C@H]1N[C@H]([C@H](O)CCCC[C@@H]2CCC[C@]3(CCCO3)O2)[C@@H](O)[C@@H]1O	10
OC[C@H]1N[C@H](C(O)CCC[C@@H]2CCC[C@]3(CCCCO3)O2)[C@@H](O)[C@@H]1O (some centres undefined)	10

Other lines, results leading:

IC50 [nM]	Structure (SMILES)
10	O=C(CCCCCCC[C@@H](O)[C@H]1N[C@H](CO)[C@@H](O)[C@@H]1O)CCCCO[C@@H]1O[C@H](CO)[C@@H](O)[C@H](O)[C@H]1O
10	O=C(CCCO)CCCCCCCC[C@@H](O)[C@H]1N[C@H](CO)[C@@H](O)[C@@H]1O
10	O=C(CCCCO)CCCCCCC[C@@H](O)[C@H]1N[C@H](CO)[C@@H](O)[C@@H]1O
10	O=C(CCCCCCCC[C@@H](O)[C@H]1N[C@H](CO)[C@@H](O)[C@@H]1O)CCCO[C@@H]1O[C@H](CO)[C@@H](O)[C@H](O)[C@H]1O
